Screens from PubChem.
AI-2 QS mod = modulates the Vibrio harveyi AI-2 quorum sensing system | activity change, % at 7.5 µM | hit rate 0.4% among 300,000 | Vibrio harveyi JMH597 AI-2 luminescence/OD600 ratio, 9 h; stronger effect = lower value; strain lacks LuxN and CqsS sensors; 0 = neutral-control median; in the data active = activity change below about -75%, passing the limit was not always enough;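 also: luminescence divided by OD600 gain over 9 h not by final OD600 alone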
KCNQ1 act = human KCNQ1 channel potentiation or activation | P51787 | AID 2648 | B-score at 10 µM | CHO-K1 KCNQ1, thallium flux FluxOR fluorescence; stronger effect = higher value | hit rate 0.35% among 310,000;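 active = fluorescence ratio B-score, a plate-corrected score, at least three library SD, with initial intensity B-score within 5 SD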
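Assay system: CHO-K1 cells stably expressing KCNQ1; Medium: assay buffer with matched DMSO; Also added: K+/Tl+ depolarizing stimulus; Dosing: single dose; Timing: dye 90 min, compound 20 min, room temperature; Measured by: kinetic FluxOR thallium fluorescence, 10-s 1-Hz baseline, 110-s post-stimulus read; Read-out: peak-minus-minimum fluorescence over initial fluorescence, negative-control normalized, B-scored.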
hERG rescue = compounds protecting human hERG from proarrhythmic drug block; CHO-hERG, FluxOR thallium flux, dofetilide IC70 present; activation (rescue from dofetilide block), less the hit threshold, % at 10 µM; hit rate 0.51% among 310,000;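 active = activation above the mean of controls blocked by dofetilide plus 5 SD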;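 also: thallium influx through hERG after potassium depolarization seen as dye fluorescence rise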
Mot1-301 SUMO = blocks SUMOylation pathway, rescuing yeast Mot1-301 growth. AID 2716. S. cerevisiae Mot1-301 growth rescue, ATP luminescence, 38.5C; percent above DMSO median, 100 means doubled. hit rate 1% among 320,000. growth rescue, % at 18.8 µM;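 active = every valid replicate shows activation above 250% relative to neutral control wells; inactive = the rest, any valid replicate at or below 250%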;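 also: OY570 slx delta 5 strain wells were the positive control but not used for scaling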
KCNQ1 block = inhibitors of human KCNQ1 potassium channel; P51787; CHO-K1 KCNQ1, FluxOR thallium flux fluorescence; stronger effect = higher value; B-score at 10 µM; hit rate 1.3% among 310,000; AID 2642;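 active = compounds whose thallium flux B-score, printed positive for inhibition, exceeds three library SD while starting fluorescence stays within three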;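 also: channel opened by potassium depolarization with thallium stimulus after 20 min compound exposure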
KCC2 mod = modulates chloride dependent transport by human KCC2. KCC2 cells, thallium flux FluoZin-2 fluorescence. B-score of Tl+ flux slope (higher = more flux/activation; lower = inhibition) at 10 µM. hit rate 2.2% among 190,000. AID 1456;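 active = thallium flux slope and its plate-corrected score both differing from the plate sample mean at a set confidence after two filtering rounds, in either direction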;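 also: slope of fluorescence scaled to starting intensity during 10 to 20 s after thallium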
Active calls of the source: *; i = inactive; . = no result shown; + = active, no number. Compounds with a hit are over-represented: about 4.2% of the library has one in this group of screens.

SMILES	AI-2 QS mod	KCNQ1 act	hERG rescue	Mot1-301 SUMO	KCNQ1 block	KCC2 mod
Cc1ccc(S(=O)(=O)c2cnc3cc(C)nn3c2N)cc1	-90*	i	4	-7	i	0.63
CCc1nc(N2CCN(C(C)=O)CC2)c(C#N)c2c1COC(C)(C)C2	14	i	-2	-9	i	0.7
COC(=O)C(NC(=O)c1ccc(F)cc1)(Nc1ncc(S(=O)(=O)c2ccc([N+](=O)[O-])cc2)s1)C(F)(F)F (stereo not drawn)	14	i	-21	1	7*	.
CCCn1nc(NS(=O)(=O)c2cccc3nonc23)c2cc3cccc(C)c3nc21	5	i	-9	10	8*	.
COc1c(CC=C(C)C)cc(C2CC(=O)c3c(O)cc(O)cc3O2)cc1CC=C(C)C (stereo not drawn)	-11	i	-13	125	8*	0.62
CCS(=O)(=O)n1nc(-c2ccc(Cl)cc2)nc1SCc1ccccc1	-58	i	-15	9	10*	-1.5
CN1C(=O)C2(OCC(C)([N+](=O)[O-])CO2)c2ccccc21 (stereo not drawn)	3	i	8.6*	-15	i	.
COC(=O)CCNC(=O)CCc1ccc(S(=O)(=O)N2CCCCCC2)cc1	.	.	.	84	.	.
COc1ccc(N2CCc3c(C)nc4c(OC)cc(OC)cc4c32)c(OC)c1	4	i	-19	38	i	-0.8
CCc1ccc(/C=C2\Oc3c(ccc(O)c3CN3CCN(C)CC3)C2=O)cc1	2	i	-22	-1	8*	1.5
O=C(NCc1ccccc1Cl)c1cc([N+](=O)[O-])ccc1Cl	7	i	-7	.	i	-1.1
Cc1nc2ccc(S(=O)(=O)NC(C(=O)NCc3ccco3)C(C)C)cc2s1 (stereo not drawn)	22	i	-4	357*	i	-0.0026
O=[N+]([O-])c1cc(C(F)(F)F)ccc1N1CCCNCC1	7	i	7.9*	12	i	-0.013
Cc1noc(C)c1/C=N/Nc1ccccn1	24	i	6.4*	2	i	.
CCOC(=O)C1CCCN(S(=O)(=O)c2cnc(Cl)c(Br)c2)C1 (stereo not drawn)	11	i	-6	6	i	.
O=C(CC1SC(=NCc2ccccc2)NC1=O)Nc1ccccc1 (stereo not drawn)	-1	i	-6	+	i	-1.5
Cc1cc(S(=O)(=O)N2CCC(NC(=O)C34CC5CC(CC(C5)C3)C4)CC2)ccc1-n1cnnn1	24	i	-12	114	i	.
CC1CCCC2(C1)NC(=S)c1c(sc3c1CCCC3)N2 (stereo not drawn)	10	i	-8	.	i	54*
COc1ccc(Oc2ccc(C(F)(F)F)cc2NC(=O)c2ccc(F)cc2)cc1	13	i	-11	3	6*	0.16
Cc1ccc(CNC(=O)CCS(=O)(=O)c2cccc3nsnc23)cc1	39	i	4.9*	-18	i	0.47
Cc1cc(Cl)ccc1C(=O)C1CCCN(C(=O)c2cc(C(C)C)no2)C1 (stereo not drawn)	17	i	-15	106	i	0.029
O=C(NN1C(=O)C2C3c4ccccc4C(c4ccccc43)[C@@H]2C1=O)c1ccccc1 (stereo partly drawn)	23	i	1	-15	i	0.028
COc1ccc(CC(=O)N2CCN(c3ccccc3OC)CC2)cc1OC	4	i	-4	-4	i	.
Cc1ccc(S(=O)(=O)c2ccc(Cl)cc2)cc1S(=O)(=O)N(C)CC(=O)O	2	i	-8	259	i	-0.28
N#CC1=C(N)SC(N)=C(C#N)C1CCc1ccccc1	22	i	-12	0	i	-3.1*
COc1ccccc1N1CCN(Cc2cc(Br)c(O)c3ncccc23)CC1	-24	i	-7	-20	i	7.2*
CCOC(=O)c1ccccc1NC(=O)COC(=O)C1=COCCO1	22	i	-6	286*	i	0.011
O=C(CN1C(=O)S/C(=C\c2cc(Cl)c(O)c(Cl)c2)C1=O)Nc1ccccc1	-17	i	12*	15	i	.
CCOc1ccc(NS(=O)(=O)c2ccc(C)c(C(=O)NCCCn3ccnc3)c2)cc1	20	i	-2	-24	i	0.0094
